# Source: PubChem (The Scripps Research Institute Molecular Screening Center)
# NPY1 pot ag: NPY-Y1 receptor potentiators or agonists, primary screen, cell-based; Neuropeptide Y receptor type 1 (Homo sapiens), P25929; NPY-Y1 expressing cells, potentiator/agonist activation; activation, % at 3.6 µM; 220,000 tested, 0.37% active; in the data active = activation above about 33%, passing the limit was not always enough;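 also: cells stimulated with NPY at EC10 then isoproterenol at EC100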
# S1P4 antagonist: S1P4 receptor antagonists, primary screen, cell-based; Sphingosine 1-phosphate receptor 4 (Homo sapiens), O95977; S1P4-expressing cells, antagonist mode, reporter read-out; inhibition, % at 4.98 µM; 220,000 tested, 0.26% active; in the data active = inhibition above about 29%
# NPY-Y2 antag: NPY-Y2 receptor antagonists, primary screen, cell-based. NPY-Y2 expressing cells, antagonist mode. inhibition, % at 2.7 µM. AID 793, 2007. 140,000 tested, 0.99% active; in the data active = inhibition above about 17%
# NPY2 pot ag: NPY-Y2 potentiators or agonists, primary screen, cell-based | activation, % at 3.6 µM | cells expressing NPY-Y2, potentiator/agonist read-out | 220,000 tested, 0.45% active | Neuropeptide Y receptor type 2 (Homo sapiens), P49146; in the data active = activation above about 27%;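 also: cells stimulated with NPY near EC25 plus isoproterenol at EC100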
# S1P4 ag: S1P4 receptor agonists, primary screen, cell-based. Sphingosine 1-phosphate receptor 4 (Homo sapiens), O95977. S1P4-expressing cell line, agonist reporter assay. 220,000 tested, 0.35% active. activation, % at 4.98 µM; in the data active = activation above about 11%
# NPY Y1 blocker: NPY-Y1 receptor antagonists, primary screen, cell-based; Neuropeptide Y receptor type 1 (Homo sapiens), P25929; HEK293-CNG Y1 cells, membrane potential fluorescence; NPY at EC95, then isoproterenol; inhibition, % at 3.6 µM; 200,000 tested, 1% active; AID 1040, 2008;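 active = inhibition above the campaign mean inhibition of all tested compounds plus 3 SD, cut at about 20% in these data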
#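 material = HEK293 cells with Y1 receptor plus CNG channel | also added = NPY 25 nM then isoproterenol 1 µM plus Ro 20-1724 25 µM | schedule = dye 3 h, compound 60 min room temperature, stimulation 45 min | measured by = membrane potential fluorescence | benchmarks = high control isoproterenol alone, low control NPY with isoproterenol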
# S1P4 agonist cf: S1P4 receptor agonists, retest, confirmation, cell-based, high throughput; shares compounds with S1P4 ag; S1P4 agonist cell-based reporter assay; activation, % at 4.98 µM; 740 tested, 7% active; AID 1523, 2009; in the data active = activation above about 12%
# S1P1 agonist: S1P1 receptor agonists, human, counter-screen for S1P4 agonist project, cell-based; shares compounds with S1P4 ag; S1P1 agonist cell-based assay, activation; activation, % at 4.98 µM; 740 tested, 4% active; in the data active = activation above about 21%
# Target sequence (P21453 whole entry, looked up): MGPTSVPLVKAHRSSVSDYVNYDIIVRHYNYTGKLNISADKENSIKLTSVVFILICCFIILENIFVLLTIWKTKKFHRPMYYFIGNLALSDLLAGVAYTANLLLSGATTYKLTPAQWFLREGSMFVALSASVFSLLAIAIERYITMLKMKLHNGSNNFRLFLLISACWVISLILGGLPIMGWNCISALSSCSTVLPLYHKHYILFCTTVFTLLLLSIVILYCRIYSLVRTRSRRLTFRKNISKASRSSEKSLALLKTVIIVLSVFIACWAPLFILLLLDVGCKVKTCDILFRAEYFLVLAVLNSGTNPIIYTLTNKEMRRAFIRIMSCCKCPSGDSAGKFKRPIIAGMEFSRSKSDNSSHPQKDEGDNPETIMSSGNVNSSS
# Numbers stand for hits; . = inactive; / = not tested or not shown; ! = not confirmed by another sample. Compounds with a hit are over-represented: about 2.4% of the library has one in this group of screens.
SMILES,NPY1 pot ag,S1P4 antagonist,NPY-Y2 antag,NPY2 pot ag,S1P4 ag,NPY Y1 blocker,S1P4 agonist cf,S1P1 agonist
O=C(CCSc1nnc(-c2ccccc2)o1)N1CCOCC1,.,.,.,.,28,.,.,.
Cc1ccnc(NC(c2ccccn2)c2c(C)[nH]c3ccccc23)c1 (centres undefined),.,.,/,.,.,.,/,/
CNC(=O)c1cccnc1Nc1cccc(C(F)(F)F)c1,.,.,.,.,33,.,.,.
CCc1ccc(-c2nc(SCC(=O)N3CCOCC3)n[nH]2)cc1,.,.,/,.,.,.,/,/
CC(=O)Nc1ccc(NC(=O)c2oc3cc(C)c(C)cc3c2C)cc1,.,.,.,.,12,.,.,.
Cc1c(/C=C/C(=O)c2ccc(Cl)s2)cnn1C,.,.,.,.,13,.,.,.
COc1ccc(NC(=O)c2ccc(OC(F)F)cc2)cc1Cl,.,.,.,.,.,.,/,/
Clc1ccc(CSc2nnc(-c3ccncc3)o2)cc1,.,.,.,.,.,.,/,/
Cc1cccc(-n2c(=O)c(C#N)cc3c(=O)n4ccccc4nc32)c1,.,.,.,.,14,.,17,22
CCOC(=O)c1cc(NC(=O)c2ccc(OC)cc2)c(=O)oc1-c1ccccc1,.,.,.,.,22,.,.,.
CC1(C)CN(c2ccsc2C(=O)O)C1=O,.,.,/,.,.,.,/,/
O=C(Cn1cnc2cc([N+](=O)[O-])ccc2c1=O)Nc1ccc2c(c1)OCO2,.,.,/,.,24,.,.,.
Cc1ncc([N+](=O)[O-])n1CC(=O)NCCc1ccccc1,.,.,/,.,16,.,.,.
COc1cc(C(=O)NNC(=S)NC(=O)/C=C/c2ccccc2)cc(OC)c1OC,.,.,/,.,.,/,/,/
Cc1cc(=O)c2ccccc2n1CC(=O)NCc1ccccc1,.,.,.,.,19,.,.,.
CCC(C(=O)OCC(=O)Nc1c(Cl)cccc1Cl)c1ccccc1 (centres undefined),.,.,.,.,15,.,.,.
COC(=O)c1cc(=O)n(CCc2ccccc2F)c(=Nc2ccc(F)c(Cl)c2)s1,.,.,.,.,.,.,/,/
CN(C)Cc1ccccc1Sc1ccccc1Br,.,.,.,.,.,.,/,/
OC1=C(O)c2nc3cc(C(F)(F)F)ccc3nc21,.,.,/,.,.,/,/,/
Cc1ccc[n+](CC(=O)/C=C2\N(C)c3ccccc3C2(C)C)c1,.,.,.,.,.,.,/,/
COc1ccc(-c2cc(C(=O)N/N=C/c3ccc(OC)c(COCC(F)(F)C(F)F)c3)c3ccccc3n2)c(OC)c1,.,.,.,.,72,.,.,.
CC(C)n1cc(CN2CCN(CCc3ccccc3)C(CCO)C2)cn1 (centres undefined),.,.,/,.,14,.,.,.
COc1cc(-n2c(=O)c3ccccc3n(Cc3cccc(C)c3)c2=O)cc(OC)c1OC,.,.,/,.,31,.,.,.
CCNS(=O)(=O)c1ccc(NC(=O)Cc2ccc(F)cc2)cc1,.,.,.,.,.,.,/,/
CCN1CCC(NC(=O)Nc2cc(Cl)ccc2OC)CC1,.,.,/,.,.,.,/,/
Cc1cccn2c(=O)c3cc(C(=O)NCc4cccnc4)c(=N)n(C(C)C)c3nc12,.,.,.,.,.,.,/,/
Cc1cc(OCC(=O)NC(C)(C)C)ccc1Cl,.,.,.,.,.,.,/,/
Cc1ccc(S(=O)(=O)/N=C2\CN(C)C(=O)N2C)cc1,.,.,.,.,16,.,.,.
N#Cc1c(-n2cccc2C=O)sc2c1CCCC2,.,.,/,.,19,.,14,.
COc1cc(C2NC(=O)C(C#N)=C(Nc3cccc(C)c3)S2)ccc1O (centres undefined),.,.,/,.,22!,/,.,.
